The target in one test is T1, Bile acid receptor (Homo sapiens, UniProt Q96RI1).
T1 sequence (Q96RI1 whole entry): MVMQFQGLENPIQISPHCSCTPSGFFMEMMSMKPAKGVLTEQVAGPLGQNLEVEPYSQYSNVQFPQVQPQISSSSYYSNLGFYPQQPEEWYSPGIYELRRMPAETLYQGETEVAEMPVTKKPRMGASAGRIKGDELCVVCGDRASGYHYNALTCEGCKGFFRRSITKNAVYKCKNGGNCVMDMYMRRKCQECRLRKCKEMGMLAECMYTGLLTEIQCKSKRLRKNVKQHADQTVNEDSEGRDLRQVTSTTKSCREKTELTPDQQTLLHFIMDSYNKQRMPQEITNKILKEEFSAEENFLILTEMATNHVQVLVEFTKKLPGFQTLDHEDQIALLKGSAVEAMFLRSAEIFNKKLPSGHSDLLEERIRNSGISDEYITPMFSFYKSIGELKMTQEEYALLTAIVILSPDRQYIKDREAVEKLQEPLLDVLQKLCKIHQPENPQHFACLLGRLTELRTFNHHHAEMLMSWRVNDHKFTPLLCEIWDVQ
In words: Antagonist activity at GST-tagged FXRalpha LBD (unknown origin) assessed as inhibition of CDCA-induced bio-SRC-1 recruitment after 30 mins by fluorescence based HTRF assay. In a few lines:
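HTRF coactivator-recruitment assay: 10 nM GST-FXRα LBD with 100 nM biotinylated SRC-1 peptide, with CDCA as agonist present. Compounds were tested at a single concentration or a concentration series, incubated 30 min at room temperature, then fluorescence read. Values are mean SD of triplicate measurements.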
A general note: In TR-FRET formats the signal depends on donor and acceptor labels being close together.

Test [1] deals with T2, Bile acid receptor (Homo sapiens) (UniProt Q96RI1).
T2 sequence (whole entry): T1 sequence (Q96RI1 whole entry)
In words: Ratio of guggulsterone IC50 to compound IC50 for GST-tagged FXRalpha LBD (unknown origin) assessed as inhibition of CDCA-induced bio-SRC-1 recruitment after 30 mins by fluorescence based HTRF assay.

pIC50: −log10 of the molar value.

The pIC50 is −log10 of the IC50, conventionally taken in molar units. In the case of `CCc1cc(C(C)=O)c(OCC2CCCCC2)cc1OCCCCCC(C)(C)c1nnn[nH]1`, at Bile acid receptor, the pIC50 is 5.54.
In the case of `CCCCc1cc(C(C)=O)c(O)cc1OCCCCCC(C)(C)c1nnn[nH]1`, at Bile acid receptor, the negative logarithm of the IC50 (pIC50) is 5.82.
The same measure, in the same setting: for `CCCCc1cc(C(C)=O)c(OCc2ccccc2)cc1OCCCCCC(C)(C)c1nnn[nH]1` the value was 5.11; for `CCc1cc(CC)c(OCCCCCC(C)(C)c2nn[nH]n2)cc1O`, 5.51; for `CCCCCCc1cc(C(C)=O)c(O)cc1OCCCCCC(C)(C)c1nnn[nH]1`, 5.49.
The same measure, in the same setting: the value for `CC(=O)c1cc(CC(C)C)c(OCCCCCC(C)(C)c2nnn[nH]2)cc1O` was 5.24; that for `CCC(=O)c1cc(CC)c(OCCCCCC(C)(C)c2nnn[nH]2)cc1O` was 5.07.
The same measure, in the same setting: for `CCc1cc(C(C)=O)c(OCc2cccc(C)c2)cc1OCCCCCC(C)(C)c1nnn[nH]1` the value was 5.92; for `CCc1cc(C(C)=O)c(O)cc1OCCCCCC(C)(C)c1nn[nH]n1` [LY-255283], 4.45; for `CCCCCCC(=O)c1cc(CC)c(OCCCCCC(C)(C)c2nnn[nH]2)cc1O`, 5.08.
Consider `CCc1cc(CC)c(OCc2ccccc2)cc1OCCCCCC(C)(C)c1nnn[nH]1`, for which the negative logarithm of the IC50 (pIC50) at Bile acid receptor was 5.46.
The same measure, in the same setting: for `CCc1cc(C(C)=O)c(OC2CCCC2)cc1OCCCCCC(C)(C)c1nnn[nH]1` the value was 5.48; for `CCCCC(=O)c1cc(CC)c(OCCCCCC(C)(C)c2nnn[nH]2)cc1O`, 5.27; for `CCc1cc(C(=O)c2ccccc2)c(O)cc1OCCCCCC(C)(C)c1nnn[nH]1`, 5.51.
In the case of `CCc1cc(C(C)=O)c(OC)cc1OCCCCCC(C)(C)c1nnn[nH]1`, the pIC50 at Bile acid receptor is 5.26.
Still for that read-out and setting: for `CCc1cc(C(C)=O)c(OC(C)c2ccccc2)cc1OCCCCCC(C)(C)c1nnn[nH]1` (configuration not stated) the value was 5.77; for `CCc1cc(C(=O)C(C)C)c(O)cc1OCCCCCC(C)(C)c1nnn[nH]1`, 5.07.
On the same count and under the same terms, for `CCc1cc(C(C)=O)c(O)cc1OCCCCCC(C)(C)C(=O)O` the value was less than 4.00.
`CCCc1cc(C(C)=O)c(O)cc1OCCCCCC(C)(C)c1nnn[nH]1`: the pIC50 at Bile acid receptor was 4.60.
For the compound `CCc1cc(C(C)=O)c(OCc2ccccc2)cc1OCCCCCC(C)(C)c1nnn[nH]1`, in test [1], the Ratio IC50 worked out at 100. Further, the negative-log IC50 (pIC50) at Bile acid receptor was 5.96.
`CCCCc1cc(CC)c(O)cc1OCCCCCC(C)(C)c1nnn[nH]1`: at Bile acid receptor, the pIC50 is 5.06.

(Values after ChEMBL document CHEMBL3112454, “Discovery and SAR study of hydroxyacetophenone derivatives as potent, non-steroidal farnesoid X receptor (FXR) antagonists” (Bioorg Med Chem, 2014).)
